PMI act: activators of human PMI, primary screen, biochemical, fluorescence intensity, near-Km mannose 6-phosphate; purified human PMI, coupled resazurin fluorescence, 20 min; active compounds read high; 1 = vehicle control, 0 substrate-free wells; activation factor at 20 µM; 0.005% of 190,000 active;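 active means activation factor of 2 or more at 20 µM, relative to plate controls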
Target sequence (P34949 whole entry, looked up): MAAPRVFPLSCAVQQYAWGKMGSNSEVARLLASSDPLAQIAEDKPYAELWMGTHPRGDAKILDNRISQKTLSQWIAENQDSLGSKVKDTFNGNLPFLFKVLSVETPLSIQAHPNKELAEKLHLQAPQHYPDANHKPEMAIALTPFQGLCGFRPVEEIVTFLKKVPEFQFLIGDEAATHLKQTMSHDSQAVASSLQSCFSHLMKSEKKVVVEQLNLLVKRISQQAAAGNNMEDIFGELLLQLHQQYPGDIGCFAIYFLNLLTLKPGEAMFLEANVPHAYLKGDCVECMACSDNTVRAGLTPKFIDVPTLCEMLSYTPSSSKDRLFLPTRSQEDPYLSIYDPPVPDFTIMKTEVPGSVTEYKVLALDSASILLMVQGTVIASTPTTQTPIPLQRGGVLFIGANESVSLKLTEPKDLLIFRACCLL
TNAP inh no acc: human TNAP enzyme inhibitors, primary screen, biochemical, luminescent, no phosphate acceptor, uHTS; purified TNAP, CDP-star luminescence, 30 min; inhibition, % at 20 µM; 0.26% of 200,000 active;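 active means tissue-nonspecific alkaline phosphatase inhibition above about 50% at 20 µM in the single-dose screen, limit read from the data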
TNAP inh hi DEA: human TNAP enzyme inhibitors, primary screen, biochemical, luminescent, high phosphate acceptor level, uHTS; Alkaline phosphatase, tissue-nonspecific isozyme (Homo sapiens), P05186; purified TNAP, CDP-star luminescence, 1 M DEA; inhibition, % at 20 µM; 0.03% of 200,000 active;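 active means over 50% inhibition of tissue-nonspecific alkaline phosphatase at 20 µM in the single-dose screen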
TNAP act hiacc: TNAP activators at high phosphate acceptor level, primary screen, biochemical, luminescence, uHTS. Alkaline phosphatase, tissue-nonspecific isozyme (Homo sapiens), P05186. purified TNAP, CDP-star luminescence, 1 M DEA, 30 min; active compounds read high; 0 = EDTA background, 1 = DMSO-only activity. activation factor at 20 µM. 200,000 tested, under 10 active. AID 1136, 2008;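 active means activation factor at least 2 at 20 µM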
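Measured by: Luminescent substrate turnover signal | Test system: Human TNAP | Input: TNAP 1/800 final | Dosing: 20 µM single point | Schedule: 30 min, room temperature | Controls: EDTA wells as negative control, DMSO wells as positive control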
PMI act hi M6P: human PMI activators, high substrate, primary screen, biochemical, fluorescence intensity, near-saturating mannose 6-phosphate; Mannose-6-phosphate isomerase (Homo sapiens), P34949; 0.34% of 190,000 active; AID 1216, 2008; activation factor at 20 µM; coupled PMI enzyme assay, resazurin fluorescence, 20 min; active compounds read high; 1 = untreated enzyme, 0 = substrate-free blank;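 active means activation factor of 2 or more at 20 µM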
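test system = human PMI in coupled enzyme assay | medium = HEPES-buffered pH 7.4 with magnesium and detergent | also added = 1.0 mM mannose-6-phosphate substrate with 0.22 mM NADP+ | compound = 20 µM single dose | times = 20 min incubation at room temperature | measured by = resorufin fluorescence (Ex 544/Em 590 nm) from resazurin via diaphorase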
Numbers stand for hits; n = inactive. A selection: hits, their analogues and other compounds. The true share with any hit is near 0.6%.

SMILES	PMI act	TNAP inh no acc	TNAP inh hi DEA	TNAP act hiacc	PMI act hi M6P
CCn1c(CSc2nc3ccccc3s2)nnc1SCC(=O)c1ccc(O)c(O)c1	n	80	n	n	n
COc1ccc(-c2nc(SCC(=O)Nc3cc(C)on3)n[nH]2)cc1	n	70.4	n	n	n
CC(C)NC(=O)C1CCN(C2CCN(Cc3ccc4cccc(F)c4n3)CC2)CC1	n	n	n	n	n
COC1=C(c2ccccc2)C(=O)c2ccccc2C1=O	2	n	n	n	n
CCOC(=O)C1(CCc2ccccc2)CCN(C(=O)c2cc(C)nc(C)n2)CC1	n	n	n	n	n
NNC(=O)c1ccc2ccccc2n1	n	n	n	n	n
COc1ccc(C(=O)C2CCCN(C(=O)c3n[nH]c4c3CCCC4)C2)cc1OC (stereo unspecified)	n	60	n	n	n
COc1cc(C2C(C(=O)/C=C/c3ccccc3)=C(O)C(=O)N2c2ccccn2)ccc1O (stereo unspecified)	n	n	n	n	n
CCNC(=O)n1cc(-n2cncn2)c(-c2ccccc2)n1	n	n	n	n	n
CN1c2ccsc2/C(=N/Nc2ccccc2)CS1(=O)=O	n	n	n	n	2.1
Cc1nonc1C(=O)N/N=C/c1cccc(O)c1	n	n	n	n	n
O=C(CSc1n[nH]c(-c2ccccc2Cl)n1)NCc1cccc(C(=O)O)c1	n	93	n	n	n
COc1ccccc1-c1nc(SCC(=O)O)n[nH]1	n	n	n	n	n
CCOC(=O)C1=C(C)NC(=O)C1CC(=O)Nc1ccccc1 (stereo unspecified)	2.1	n	n	n	3
c1ccc(N/N=C(\Cc2ncc[nH]2)c2ccccc2)cc1	n	n	n	n	2.3
Cc1nn(C)cc1C1Nc2ccccc2C(=O)N1O (stereo unspecified)	n	n	n	n	2.2
O=C(Nc1ccc(Cl)cc1)/C(=C/c1ccc([N+](=O)[O-])cc1)c1nc2ccccc2s1	n	n	n	n	n
CC1CN(C(=O)Nc2ccccc2)c2ccccc2-[n+]2ccsc21 (stereo unspecified)	n	71.7	n	n	n
O=C(N/N=C1/CC2C=CCC12)c1ccco1 (stereo unspecified)	n	n	n	n	n
COc1ccccc1-c1nnc2n1N=C(c1ccc(O)c(O)c1)CS2	n	67	n	n	n
CS(=O)(=O)c1nsc2nc(=O)c(/C=C3\C=Nc4ccccc43)c(N)n12	n	n	n	n	n
CN(C)CCCNC(=S)NCCNc1nc2cc3c(cc2cc1C#N)OCO3	n	n	n	n	n
CSCCC1Nc2ccc(S(=O)(=O)N3CCOCC3)cc2NC1=O (stereo unspecified)	n	n	n	n	2.6
O=[N+]([O-])c1ccc(N/N=C/c2cccc(O)c2O)c(S(=O)(=O)N2CCOCC2)c1	n	79	n	n	n
Cc1nn(C)cc1/C=C(/C#N)C(N)=O	n	n	n	n	n
SMILES	PMI act	TNAP inh no acc	TNAP inh hi DEA	TNAP act hiacc	PMI act hi M6P
Oc1ccc(N=Nc2n[nH]c(-c3ccc(Br)cc3)n2)cc1	n	74.9	n	n	n
CCN(CC)c1ccc(N2C(=O)/C(=C/c3cccs3)SC2=S)cc1	n	n	n	n	n
CC(C)Cc1c2c([nH]c(=S)c1C#N)CCCC2	n	n	n	n	2
O=c1[nH]c(-c2ccccc2)cs1	n	n	n	n	n
CCOCCCNC(=S)NCCNc1nc2ccc(C)cc2cc1C#N	n	n	n	n	2
COc1ccc(C(=O)NCC(=O)OCc2ccc(F)cc2)cc1	n	n	n	n	n
O=C(/C=C/c1ccc(Br)o1)Nc1nccs1	n	n	n	n	2
C/C(=N\NC(=O)CNc1cccc(Cl)c1C)C1CC1	n	n	n	n	n
CCCc1c(C)nc2ccccc2c1SCCC#N	n	n	n	n	2.3
COc1ccc(/C=N/NC(=O)c2ccc(=O)n(C)c2)cc1OC	n	n	n	n	n
Cc1cc(=S)c2cccc(C)c2[nH]1	n	n	n	n	2.7
COc1cc(/C=N/NC(=O)c2cc(-c3ccc4c(c3)OCO4)n[nH]2)ccc1O	n	87.3	n	n	n
Cc1cc(-c2ccc(Cl)s2)n[nH]1	n	55.0	n	n	n
O=C(CSc1ccccc1C(=O)O)c1ccc([N+](=O)[O-])cc1	n	n	n	n	2.2
